Structures are written as SMILES. Values after ≈ are worked out from the molar mass of the structure shown. Where only a bound is given, the exact number is not on record here.

The values below come from ChEMBL document CHEMBL3414569, “Amino acid modified xanthone derivatives: novel, highly promising membrane-active antimicrobials for multidrug-resistant Gram-positive bacterial infections” (J Med Chem, 2015).

The first series relates to Staphylococcus aureus. The series can be described thus: Antimicrobial activity against methicillin resistant Staphylococcus aureus DM21455 by broth macrodilution method. In kind it is functional.
Settings: not given
In a few lines: (§1)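 Broth macrodilution MIC in Mueller Hinton broth following CLSI guidelines. Inoculum was prepared by direct colony suspension from an 18−20 h tryptic soy agar plate.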
With `COC(=O)C(CCCCN)NC(=O)COc1cc2oc3cc(OCC(=O)NC(CCCCN)C(=O)OC)c(OC)c(CC=C(C)C)c3c(=O)c2c(O)c1CC=C(C)C` (stereo unspecified), inhibition of growth (MIC) required 12 µg/mL (≈ 14.8 µM).

In another series the test system is Bacillus cereus. The series is described as follows: Antimicrobial activity against Bacillus cereus ATCC 11778 by broth macrodilution method. In kind it is functional.
Settings: not given
A digest of the protocol: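 CLSI broth macrodilution in Mueller Hinton broth. Inoculum was made by direct colony suspension from colonies on an 18−20 h tryptic soy agar plate. The value is the MIC.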
Turning to `COC(=O)C(CCCCN)NC(=O)COc1cc2oc3cc(OCC(=O)NC(CCCCN)C(=O)OC)c(OC)c(CC=C(C)C)c3c(=O)c2c(O)c1CC=C(C)C` (stereo unspecified), 12 µg/mL (≈ 14.8 µM) was the least that counted as inhibitory (MIC).

In another series the test system is Staphylococcus aureus. The series is described as follows: Antimicrobial activity against Staphylococcus aureus DM4001 by broth macrodilution method.
Settings: not given
In kind it is functional. A digest of the protocol:
as §1
For `CCN(CC)CCCCOc1cc2oc3cc(OCCCCN(CC)CC)c(OC)c(CCC(C)C)c3c(=O)c2c(O)c1CCC(C)C`, the lowest concentration to inhibit growth (MIC) was 3 µg/mL (≈ 4.48 µM).
As to `COc1c(OCCCCBr)cc2oc3cc(OCCCCBr)c(CCC(C)C)c(O)c3c(=O)c2c1CCC(C)C`, the minimum inhibitory concentration (MIC) (usually the lowest concentration found to suppress growth) is more than 50 µg/mL.
`CCN(CC)CCCCOc1ccc2c(=O)c3c(O)cc(OCCCCN(CC)CC)cc3oc2c1` returned an MIC of more than 50 µg/mL.
The molecule `O=c1c2ccc(OCCCCBr)cc2oc2cc(OCCCCBr)cc(O)c12` gave a minimum inhibitory concentration (MIC) of more than 50 µg/mL.
Same read-out and setting: the figure for `O=c1c2ccc(O)cc2oc2cc(O)cc(O)c12` is more than 50 µg/mL.
On to `COC(=O)C(CCCCN)NC(=O)COc1cc2oc3cc(OCC(=O)NC(CCCCN)C(=O)OC)c(OC)c(CC=C(C)C)c3c(=O)c2c(O)c1CC=C(C)C` (stereo unspecified), for which the MIC amounted to 6 µg/mL (≈ 7.4 µM).
`COc1c(O)cc2oc3cc(O)c(CCC(C)C)c(O)c3c(=O)c2c1CCC(C)C` had an MIC of 50 µg/mL (≈ 121 µM).

Tested on in a further series: not listed separately
The series is described as follows: Induction of hemolysis in New Zealand white rabbit RBC after 1 hr. In kind it is cell-based, Oryctolagus cuniculus, Erythrocyte. The note with it: New Zealand white, red blood cells (RBC). In a few lines: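 Fresh red blood cells isolated from New Zealand white rabbits. Lysis measured over a compound concentration series; HC50 taken as the concentration lysing 50% of RBCs.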
Consider `COC(=O)C(CCCCN)NC(=O)COc1cc2oc3cc(OCC(=O)NC(CCCCN)C(=O)OC)c(OC)c(CC=C(C)C)c3c(=O)c2c(O)c1CC=C(C)C` (stereo unspecified), for which the HC50 (usually the concentration that lyses half of the red blood cells) at 1 h stood at 39 µg/mL.

The next series deals with Staphylococcus aureus. The series is described as follows: Antimicrobial activity against methicillin resistant Staphylococcus aureus DM09809R by broth macrodilution method. It is filed as functional.
Settings: not given
A digest of the protocol: as §1
For `COC(=O)C(CCCCN)NC(=O)COc1cc2oc3cc(OCC(=O)NC(CCCCN)C(=O)OC)c(OC)c(CC=C(C)C)c3c(=O)c2c(O)c1CC=C(C)C` (stereo unspecified), inhibition of growth (MIC) required 6 µg/mL (≈ 7.4 µM).
